The source of these data is ChEMBL document CHEMBL5329211, “Selective isoxazolopyrimidine PAT1 (SLC26A6) inhibitors for therapy of intestinal disorders” (RSC Med Chem, 2023).

Molecules are shown by their SMILES. Calls of active or inactive are those of the source. The rule behind the calls is not given here.

What is called inhibition is the share of the control response that was lost under treatment. What is called IC50 is the concentration that gives 50% inhibition.

The subject of one experiment is Mus musculus. Nature of the experiment: In vivo inhibition of PAT1 in intestinal closed-loop CD-1 mouse model assessed as reduction in loop weight/length ratio in ileum measured for 30 mins. Format: functional. An outline of the steps:
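Mice (wild-type CD1 or homozygous F508del CF, 10-16 wk, both sexes) fasted 24 h with free access to 5% dextrose water. Under isoflurane at 36-38 °C, 2-3 ileal loops (2-3 cm) were tied off and injected with 100 µL PBS pH 7.4 containing 30 µM inhibitor, 10 µM tenapanor or 0.1% DMSO vehicle. Loops removed at 0 or 30 min in separate mice; length and weight measured for fluid absorption. One-way ANOVA with Newman-Keuls.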
In the case of `CN1Cc2c(Cl)cc(Cl)cc2[C@H](c2cccc(S(=O)(=O)NCCOCCOCCNC(=O)NCCCCNC(=O)NCCOCCOCCNS(=O)(=O)c3cccc([C@@H]4CN(C)Cc5c(Cl)cc(Cl)cc54)c3)c2)C1`, the inhibition result is “Active”.

Another experiment deals with Solute carrier family 26 member 6 (Mus musculus) (UniProt Q8CIW6). The experiment in a line: Inhibition of SLC26A6 (unknown origin) expressed in rat FRT cells coexpressing YFP halide-sensing protein assessed as iodide-chloride exchange incubated for 2 sec by fluorescence quenching analysis.
Chain of Solute carrier family 26 member 6 (Mus musculus) (Q8CIW6 whole entry, looked up): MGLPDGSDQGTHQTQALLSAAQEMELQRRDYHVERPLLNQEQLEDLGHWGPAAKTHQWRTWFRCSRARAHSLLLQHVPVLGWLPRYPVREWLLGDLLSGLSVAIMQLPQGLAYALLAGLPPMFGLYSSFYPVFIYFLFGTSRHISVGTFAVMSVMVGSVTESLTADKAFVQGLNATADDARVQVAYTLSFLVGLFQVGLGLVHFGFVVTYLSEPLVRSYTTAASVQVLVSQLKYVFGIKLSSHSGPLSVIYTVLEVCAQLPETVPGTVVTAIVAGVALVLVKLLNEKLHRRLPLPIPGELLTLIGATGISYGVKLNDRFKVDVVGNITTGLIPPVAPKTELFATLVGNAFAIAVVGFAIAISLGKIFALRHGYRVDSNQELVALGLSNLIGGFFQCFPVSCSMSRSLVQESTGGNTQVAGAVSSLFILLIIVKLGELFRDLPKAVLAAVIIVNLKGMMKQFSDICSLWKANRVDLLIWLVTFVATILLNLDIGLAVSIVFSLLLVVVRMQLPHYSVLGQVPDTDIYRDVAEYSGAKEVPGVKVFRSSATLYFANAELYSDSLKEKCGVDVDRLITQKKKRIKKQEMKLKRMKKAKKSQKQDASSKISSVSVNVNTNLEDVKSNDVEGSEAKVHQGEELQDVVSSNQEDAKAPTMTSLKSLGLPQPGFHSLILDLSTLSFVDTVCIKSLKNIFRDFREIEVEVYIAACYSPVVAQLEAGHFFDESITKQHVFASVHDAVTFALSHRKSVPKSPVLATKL
On to `CCOC(=O)c1nc(NCc2cccc(OC)c2)c2c(C)noc2n1`, for which the IC50 was determined as 4.4 µM. On the same count and under the same terms, next, `CCOC(=O)c1nc(NCCC(C)C)c2c(C)noc2n1`: 2.3 µM; `CCOC(=O)c1nc(NCc2ccc(OCC)cc2)c2c(C)noc2n1`: 2 µM; `CCOC(=O)c1nc(NCc2cccnc2)c2c(-c3ccc(F)cc3)noc2n1`: 3.4 µM.

Consider `CCCOc1ccc(CNc2nc(C(=O)OCC)nc3onc(C)c23)cc1`, for which the half-inhibitory concentration (IC50) was 5.7 µM.

On to `CCOC(=O)c1nc(NCc2cccc(Br)c2)c2c(C)noc2n1`, for which the IC50 turned out to be 1.1 µM. Still for that read-out and setting: next, `CCOC(=O)c1nc(NCCc2ccco2)c2c(CC)noc2n1`: 1.4 µM; `CCOC(=O)c1nc(NCc2ccccc2F)c2c(CC)noc2n1`: 5.2 µM. Same read-out and setting: next, `CCOC(=O)c1nc(NCCc2ccccc2)c2c(CC)noc2n1`: 3.2 µM; `CCOC(=O)c1nc(NCc2cc(Br)ccc2OC)c2c(CC)noc2n1`: 2.5 µM; `CCOC(=O)c1nc(NCc2ccccc2F)c2c(C)noc2n1`: 1.1 µM. On the same count and under the same terms, next, `CCOC(=O)c1nc(NCc2ccc(OC(C)C)cc2)c2c(C)noc2n1`: 6.5 µM; `CCOC(=O)c1nc(NCc2cc(C)ccc2C)c2c(C)noc2n1`: 1.5 µM.

With `CCOC(=O)c1nc(NCc2ccccc2OC)c2c(CC)noc2n1`, the concentration for half-maximal inhibition (IC50) came to 1.9 µM. The same measure, in the same setting: the result for `CCOC(=O)c1nc(NCCc2ccc(Cl)cc2)c2c(CC)noc2n1` reads 5.2 µM; that for `CCOC(=O)c1nc(NCc2cccc(F)c2)c2c(C)noc2n1`, 2.2 µM; that for `CCOC(=O)c1nc(NCc2ccccc2)c2c(CC)noc2n1`, 4.3 µM. The same measure, in the same setting: next, `CCOC(=O)c1nc(NCc2cccc(C)c2)c2c(C)noc2n1`: 1.1 µM; `CCOC(=O)c1nc(Nc2ccccc2C)c2c(C)noc2n1`: 3.7 µM; `CCOC(=O)c1nc(NCCc2ccsc2)c2c(C)noc2n1`: 1.8 µM. For `CCOC(=O)c1nc(NCc2ccc(F)cc2)c2c(C)noc2n1`, the IC50 turned out to be 2.3 µM. Same read-out and setting: the result for `CCOC(=O)c1nc(NCc2ccccc2Cl)c2c(C)noc2n1` reads 1.1 µM; that for `CCOC(=O)c1nc(NCc2ccc(F)cc2)c2c(CC)noc2n1`, 3.2 µM; that for `CCOC(=O)c1nc(NCCc2ccccc2Cl)c2c(CC)noc2n1`, 5.2 µM.

With `CCOC(=O)c1nc(NCc2ccc(SC)cc2)c2c(C)noc2n1`, the IC50 came to 2.6 µM. Still for that read-out and setting: the result for `CCOC(=O)c1nc(NCc2ccc(C)cc2)c2c(CC)noc2n1` reads 3.8 µM; that for `CCOC(=O)c1nc(NCc2ccc(Cl)cc2)c2c(CC)noc2n1`, 3.4 µM. Still for that read-out and setting: next, `CCOC(=O)c1nc(N2CCN(c3cccc(Cl)c3)CC2)c2c(C)noc2n1`: 2.6 µM; `CCOC(=O)c1nc(NCc2ccccc2)c2c(C)noc2n1`: 1.8 µM; `CCOC(=O)c1nc(NCc2cc(OC)ccc2OC)c2c(CC)noc2n1`: 3.7 µM. On the same count and under the same terms, next, `CCOC(=O)c1nc(NCCc2cccs2)c2c(CC)noc2n1`: 1.6 µM. For the compound `CCOC(=O)c1nc(NCC(C)OC)c2c(-c3ccc(F)cc3)noc2n1` (stereo not drawn), the concentration for half-maximal inhibition (IC50) turned out to be 5.1 µM.

Turning to `CCOC(=O)c1nc(NCc2ccccc2OC)c2c(C)noc2n1`, the IC50 came out at 17.2 µM. Still for that read-out and setting: the result for `CCOC(=O)c1nc(Nc2cccc(C)c2C)c2c(C)noc2n1` reads 1.2 µM; that for `CCOC(=O)c1nc(NCCc2ccco2)c2c(C)noc2n1`, 2.4 µM.

The target is the same in the next experiment. Nature of the experiment: Inhibition of SLC26A6 (unknown origin) expressed in rat FRT cells coexpressing YFP halide-sensing protein assessed as iodide-chloride exchange at 25 uM incubated for 2 sec by fluorescence quenching analysis relative to control.
On to `CCOC(=O)c1nc(NCc2cccc(Br)c2)c2c(-c3ccc(F)cc3)noc2n1`, for which the inhibition was less than 25%. Same read-out and setting: next, `CCOC(=O)c1nc(NCc2ccccc2OCC)c2c(C)noc2n1`: less than 25%.
